From PubChem BioAssay
Avidin bead fluor – green autofluorescence of compounds with avidin beads – biophysical, 488/530 nm, flow cytometry, artefact control, profiling panel | compound fluorescence 488/530 nm; active compounds read high | fluorescence (KMESF) at 10 µM | hit rate 0.38% among 220,000; in the data active = fluorescence above about 47
GSH fluor – compound fluorescence on glutathione beads, profiling panel, artefact control, biophysical, 488/530 nm, flow cytometry; GSH beads flow cytometry, compound fluorescence 488/530 nm; active compounds read high; AID 1776, 2009; fluorescence (KMESF) at 10 µM; hit rate 0.25% among 190,000; in the data active = fluorescence above about 89;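 also: glutathione beads carrying GST-tagged Bcl family fusion proteins plus one bare bead set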
ABCG2 block – ABCG2 efflux pump inhibitors, primary screen, multiplex with ABCB1, IgMXP3 cells, flow cytometry. hit rate 0.1% among 190,000. Broad substrate specificity ATP-binding cassette transporter ABCG2 (Homo sapiens), Q9UNQ0. inhibition, % at 6.6 µM. JC-1 efflux. AID 1325, 2008;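 active = inhibition above 80%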
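Times: 10 min at 25 °C | Test system: Two drug-resistant human cell lines, ABCG2 and ABCB1 | Quantity: 3 million cells/mL final, two lines in 1:1 ratio | Signal: Flow cytometry, 530 nm JC-1 signal | Dosing: Compound at 6.6 µM | Controls: Nicardipine and DMSO wells | Reagent: JC-1 as fluorescent efflux pump substrate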
ABCB1 inh – ABCB1 efflux pump inhibitors, primary screen, cell-based, multiplex, flow cytometry, ABCG2 counter-screen; ATP-dependent translocase ABCB1 (Homo sapiens), P08183; hit rate 0.067% among 190,000; CCRF-Adr cells, JC-1 efflux; inhibition, % at 6.6 µM; in the data active = inhibition above about 40%;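 also: higher value means more JC-1 retained so stronger ABCB1 efflux block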
PKD1 inh – inhibitors of human PKD1 kinase, biochemical, fluorescence polarization; PKD1 kinase fluorescence polarization assay; inhibition, % (test concentration not listed); hit rate 0.056% among 200,000; AID 797, 2007
L major viab – Leishmania major promastigote growth inhibition, primary screen; Leishmania major promastigotes, resazurin fluorescence viability; inhibition, % at 10 µM; hit rate 9% among 200,000; AID 1063, 2008;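 also: promastigotes grown with compound for 44 hours at 28 °C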
Large screens that a line does not name were inactive. This excerpt belongs to a sample that is enriched for hits. Rule as the data show it, unless noted: active = inhibition above about 50%; inactive = the rest.

O=C(N/N=C1\CCc2ccccc21)c1ccc(O)cc1	none
CCN1CCN(c2ccc(NC(=O)c3ccc4c(c3)[nH]c(=O)n4Cc3ccc(OC)cc3)cc2)CC1	none
Cc1[nH]n(-c2ccccc2)c(=O)c1C(c1ccccc1C(=O)O)c1c(C)[nH]n(-c2ccccc2)c1=O	none
CCOc1ccc(/C(CC)=N/NC(=O)C2(C)CC2(Br)Br)cc1 (stereo not given)	L major viab 58
Cc1ccc(NC(=O)CCC(=O)N/N=C/C=C/c2ccccc2)cc1	none
CCOC(=O)c1ccc(NC(=S)N(Cc2cccnc2)Cc2ccco2)cc1	L major viab 100
COC(=O)c1c(C)[nH]c(C)c1-c1ccc(C)cc1	L major viab 94
O=C1CC(c2ccccc2Cl)CC(O)=C1C=Nc1ccccc1 (stereo not given)	none
O=[N+]([O-])c1cccc(N/N=C/c2cc([N+](=O)[O-])ccc2O)c1	none
Cc1sc2c(c1C)C(O)=C(C(=O)Nc1ccccc1)S(=O)(=O)N2C	none (no result: GSH fluor, ABCG2 block, ABCB1 inh, PKD1 inh, L major viab)
Cc1[nH]c2ccccc2c1CN1CCC(Cc2ccccc2)CC1	L major viab 100
COc1cc(/C=N/NC(=O)COc2ccccc2[N+](=O)[O-])ccc1OC(=O)c1ccco1	L major viab 57
Cc1ccc(C)c(NC(=S)c2ccc3ccccc3n2)c1	none
COc1ccc2cc(C(c3nnnn3C3CCCC3)N3CCc4ccccc4C3)c(=O)[nH]c2c1 (stereo not given)	L major viab 82 (no result: ABCG2 block, ABCB1 inh)
COc1cc(OC)c(NC(=O)/C=C/C(=O)O)cc1Cl	none (no result: GSH fluor, ABCG2 block, ABCB1 inh, PKD1 inh, L major viab)
Cn1nnc(NC(=S)NC(=O)Cc2ccccc2)n1	none
O=C(NCC(c1cccnc1)N1CCOCC1)NC1CCCCC1 (stereo not given)	none
O=C(CN1C(=O)NC2(CCCCC2)C1=O)NCc1ccc2c(c1)OCO2	none
COc1ccccc1NC(=O)CC(=O)CSc1nnc(-c2ccc(C)cc2)n1-c1ccccc1	L major viab 72
COc1cc2c(C(=O)N3CCN(c4cccc(Cl)c4)CC3)cn(CC(C)C)c(=O)c2cc1OC	L major viab 58
NCCc1nnc(SCc2ccccc2Cl)o1	none (no result: GSH fluor, ABCG2 block, ABCB1 inh, PKD1 inh, L major viab)
CN(Cc1ccccc1)C(=O)c1ccc([N+](=O)[O-])o1	L major viab 86
CCOc1cc(C2NN=C(c3ccccc3)S2)ccc1OCc1ccccc1Cl (stereo not given)	none
FC(F)(F)c1ccc(CN2C[C@@H]3C(c4ccc(Cl)nc4)C4(c5ccccc5)CC3(C4)[C@H]2c2ccccc2)cc1 (stereo not given in full)	none (no result: GSH fluor, ABCG2 block, ABCB1 inh, PKD1 inh, L major viab)
O=C(c1ccc(N2CCCCCC2)c([N+](=O)[O-])c1)N1CCc2ccccc21	L major viab 88.5
COc1cc(N/C(N)=N/c2nc(C)cc(C)n2)c(OC)cc1Cl	none
CN(C)/C=C1\C=C2C(=O)c3ccccc3N2C1=O	Avidin bead fluor 92 (no result: GSH fluor, ABCG2 block, ABCB1 inh, PKD1 inh, L major viab)
CC1CCN(CCCNC(=O)c2ccc3c(Cl)c4c(nc3c2)CCCC4)CC1	none (no result: GSH fluor, ABCG2 block, ABCB1 inh, PKD1 inh, L major viab)
CN1CCN(S(=O)(=O)c2cccc(C(=O)Nc3nc(-c4ccccc4)cs3)c2)CC1	none
COc1cccc(C2=NOC(C(=O)NC(C)C)C2)c1 (stereo not given)	none
CC(C)C(NC(=O)C12CC3CC(CC(C3)C1)C2)C(=O)N/N=C/C1=C(N2CCOCC2)C(=C\c2cccc([N+](=O)[O-])c2)/CC1 (stereo not given)	L major viab 97
Cc1cc(=O)[nH]c(N/N=C/c2c(C)nn(-c3ccccc3)c2C)n1	none
COc1ccc2o/c(=N/NC(=S)Nc3ccccc3)c(C(N)=O)cc2c1	none
Cc1ccc(NC(=S)N2CCN(c3ncccn3)CC2)c(C)c1	none
Fc1ccc(-c2ccc(/C=N\n3cnnc3)o2)cc1Cl	L major viab 95.0
N#Cc1cc2c(nc1Cl)CCCC2	L major viab 73
CCc1cccc(Nc2c([N+](=O)[O-])cc(C(=O)N3CC(=O)Nc4ccccc43)cc2[N+](=O)[O-])c1	L major viab 79
CCOC(=O)N1CCN(C2=Nc3cccc4cccc2c34)CC1	none
COc1c(Cl)cc(Cl)cc1C(=O)Nc1ccc(CN2CCCCC2)cc1	L major viab 100.2
O=[N+]([O-])c1nn(-c2ccc3c(c2)OCCO3)n(O)c1=NC1CCCCCC1	L major viab 86.8
Cc1ccc(NC2=C(Cl)C(=O)OC2OC(C)C)c(C)c1 (stereo not given)	none
COc1ccccc1/C=C(/C(=O)OCC(=O)Nc1cc(C)ccc1C)c1ccccc1	none
O=C1C(Nc2ccccc2)=C(N2CCCCC2)C(=O)c2ccccc21	L major viab 97
